# Measured values: ChEMBL document CHEMBL4004822, “Thienopyrimidinone Based Sirtuin-2 (SIRT2)-Selective Inhibitors Bind in the Ligand Induced Selectivity Pocket” (J Med Chem, 2017)
# Activity calls are given as the source filed them. The calls are words filed in the database; no cut-off is given here.
# Columns and labels:
# [1] = biological target: NAD-dependent protein deacylase sirtuin-6 (Homo sapiens, UniProt Q8N6T7); test: Inhibition of human SIRT6 (13 to 308 residues) using Ac-EALPKK(Myristoyl)TGG-NH2 as substrate after 10 mins in presence of NAD+ by fluorescence assay
# [2] = biological target: T1, NAD-dependent protein deacetylase sirtuin-1 (Homo sapiens, UniProt Q96EB6); test: Inhibition of human SIRT1 (133 to 747 residues) using (Z-Lys(Acetyl)-AMC) as substrate after 4 hrs in presence of NAD+ by fluorescence assay
# T1 sequence (Q96EB6 whole entry): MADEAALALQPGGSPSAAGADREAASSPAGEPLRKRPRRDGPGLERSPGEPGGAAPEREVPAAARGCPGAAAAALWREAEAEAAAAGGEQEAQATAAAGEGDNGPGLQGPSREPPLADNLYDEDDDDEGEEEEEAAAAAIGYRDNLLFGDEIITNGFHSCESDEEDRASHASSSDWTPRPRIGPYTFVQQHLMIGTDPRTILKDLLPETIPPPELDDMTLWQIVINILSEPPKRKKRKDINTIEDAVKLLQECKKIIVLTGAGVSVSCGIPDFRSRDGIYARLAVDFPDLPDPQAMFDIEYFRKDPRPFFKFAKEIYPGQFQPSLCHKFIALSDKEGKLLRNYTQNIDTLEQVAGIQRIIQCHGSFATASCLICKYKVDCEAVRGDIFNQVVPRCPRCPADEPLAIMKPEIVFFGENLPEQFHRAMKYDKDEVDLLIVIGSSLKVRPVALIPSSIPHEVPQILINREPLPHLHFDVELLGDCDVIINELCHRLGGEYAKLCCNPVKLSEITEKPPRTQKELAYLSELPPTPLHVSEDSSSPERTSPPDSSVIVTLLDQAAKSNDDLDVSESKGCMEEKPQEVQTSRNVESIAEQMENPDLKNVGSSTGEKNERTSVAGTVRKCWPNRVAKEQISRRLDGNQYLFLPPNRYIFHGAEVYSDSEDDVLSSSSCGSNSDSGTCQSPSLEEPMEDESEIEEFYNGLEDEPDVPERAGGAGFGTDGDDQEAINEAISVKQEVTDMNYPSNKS
# [3] = biological target: T2, NAD-dependent protein deacetylase sirtuin-2 (Homo sapiens, UniProt Q8IXJ6); test: Inhibition of recombinant human C-terminal His-tagged SIRT2 (50 to 389 end residues) expressed in Escherichia coli using p53 derived (379 to 382 residues) fluorogenic peptide substrate RHKK(Ac)-AMC preincubated for 10 mins followed by substrate addition in presence of NAD+ by fluorescence assay
# T2 sequence (Q8IXJ6 whole entry): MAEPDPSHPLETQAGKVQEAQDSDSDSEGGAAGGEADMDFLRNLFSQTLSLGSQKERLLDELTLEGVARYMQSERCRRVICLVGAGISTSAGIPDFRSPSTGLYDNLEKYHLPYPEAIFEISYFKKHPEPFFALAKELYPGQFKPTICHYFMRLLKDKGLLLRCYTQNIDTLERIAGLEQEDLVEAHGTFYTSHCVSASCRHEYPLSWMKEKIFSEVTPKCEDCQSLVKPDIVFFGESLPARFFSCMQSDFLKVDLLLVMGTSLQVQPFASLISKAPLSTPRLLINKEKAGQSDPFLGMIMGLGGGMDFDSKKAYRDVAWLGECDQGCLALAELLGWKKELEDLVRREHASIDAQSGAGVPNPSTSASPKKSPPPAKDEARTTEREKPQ
# In short: (§1)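 Two-step fluorogenic assay with p53 379–382 RHKK(Ac)-AMC. Compound (from 10 mM DMSO stock) preincubated ~10 min with human SIRT before substrate addition. Developer then releases fluorophore, read at ex 360/em 460 nm.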
# [4] = biological target: T1, NAD-dependent protein deacetylase sirtuin-1; test: Inhibition of recombinant human N-terminal His-tagged SIRT1 (1 to 747 end residues) expressed in Escherichia coli using p53 derived (379 to 382 residues) fluorogenic peptide substrate RHKK(Ac)-AMC preincubated for 10 mins followed by substrate addition in presence of NAD+ by fluorescence assay; in short: as §1
# [5] = biological target: T3, NAD-dependent protein deacetylase sirtuin-2 (Homo sapiens) (UniProt Q8IXJ6); test: Inhibition of recombinant human C-terminal His-tagged SIRT2 (50 to 389 end residues) expressed in Escherichia coli at 10 uM using p53 derived (379 to 382 residues) fluorogenic peptide substrate RHKK(Ac)-AMC preincubated for 10 mins followed by substrate addition in presence of NAD+ by fluorescence assay relative to control; in short: as §1
# T3 sequence (whole entry): T2 sequence (Q8IXJ6 whole entry)
# [6] = biological target: T3, NAD-dependent protein deacetylase sirtuin-2 (Homo sapiens); test: Inhibition of SIRT2 in human MCF7 cells assessed as increase in alpha-tubulin K40 acetylation level at 1 to 50 uM after 24 hrs in presence of TSA by Western blot analysis; assay type: cell-based
# In short: (§2)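 MCF-7 cells (ATCC, authenticated) kept in DMEM with 10% FCS, penicillin/streptomycin and 2 mM glutamine at 37 °C under 10% CO2. Treated 24 h with compound at 0, 1, 10, 20, 30 or 50 μM plus 50 nM TSA to block non-sirtuin HDACs. NP40 lysates (20 μg protein, BCA-quantified) run on SDS-PAGE and Western blotted for acetyl-K40 α-tubulin, total α-tubulin and β-actin; ECL detection.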
# [7] = biological target: T3, NAD-dependent protein deacetylase sirtuin-2 (Homo sapiens); test: Inhibition of SIRT2 in human MCF7 cells assessed as increase in alpha-tubulin K40 acetylation level at 10 to 50 uM after 24 hrs in presence of TSA by Western blot analysis; assay type: cell-based; in short: as §2
# [8] = biological target: T1, NAD-dependent protein deacetylase sirtuin-1; test: Inhibition of human SIRT1
# In short: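 Compounds were pre-incubated with human SIRT about 10 min before substrate addition, then developer added. Read ex 360/em 460 nm; activity relative to DMSO; sigmoidal 10-dose IC50, n = 2; suramin positive control.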
# [9] = biological target: NAD-dependent protein deacylase sirtuin-5, mitochondrial (Homo sapiens, UniProt Q9NXA8); test: Inhibition of recombinant human N-terminal His-tagged SIRT5 (37 to 310 end residues) expressed in Escherichia coli using Ac-K(Succ)-AMC as substrate in presence of NAD+ by fluorescence assay
# [10] = biological target: T3, NAD-dependent protein deacetylase sirtuin-2 (Homo sapiens); test: Inhibition of SIRT2 in human MCF7 cells assessed as increase in alpha-tubulin K40 acetylation level at 20 uM after 24 hrs in presence of TSA by Western blot analysis; assay type: cell-based; in short: as §2
# [11] = biological target: T2, NAD-dependent protein deacetylase sirtuin-2; test: Inhibition of recombinant human C-terminal His-tagged SIRT2 (50 to 389 end residues) expressed in Escherichia coli in presence of NAD+ by enzyme coupled SIRT-Glo assay
# [12] = biological target: T2, NAD-dependent protein deacetylase sirtuin-2; test: Inhibition of recombinant human C-terminal His-tagged SIRT2 (50 to 389 end residues) expressed in Escherichia coli using tubulin-K40 peptide in presence of NAD+
# Homo sapiens [13] = species: Homo sapiens; test: Selectivity ratio of IC50 for recombinant human N-terminal His-tagged SIRT1 (1 to 747 end residues) expressed in Escherichia coli to IC50 for recombinant human C-terminal His-tagged SIRT2 (50 to 389 end residues) expressed in Escherichia coli
# [14] = biological target: T3, NAD-dependent protein deacetylase sirtuin-2 (Homo sapiens); test: Inhibition of SIRT2 in human MCF7 cells assessed as increase in alpha-tubulin K40 acetylation level at 50 uM after 24 hrs in presence of TSA by Western blot analysis; assay type: cell-based; in short: as §2
# [15] = biological target: T4, NAD-dependent protein deacetylase sirtuin-3, mitochondrial (Homo sapiens, UniProt Q9NTG7); test: Inhibition of recombinant human N-terminal GST-tagged SIRT3 (101 to 399 residues) expressed in Escherichia coli using p53 derived (379 to 382 residues) fluorogenic peptide substrate RHKK(Ac)-AMC) preincubated for 10 mins followed by substrate addition in presence of NAD+ by fluorescence assay
# T4 sequence (Q9NTG7 whole entry): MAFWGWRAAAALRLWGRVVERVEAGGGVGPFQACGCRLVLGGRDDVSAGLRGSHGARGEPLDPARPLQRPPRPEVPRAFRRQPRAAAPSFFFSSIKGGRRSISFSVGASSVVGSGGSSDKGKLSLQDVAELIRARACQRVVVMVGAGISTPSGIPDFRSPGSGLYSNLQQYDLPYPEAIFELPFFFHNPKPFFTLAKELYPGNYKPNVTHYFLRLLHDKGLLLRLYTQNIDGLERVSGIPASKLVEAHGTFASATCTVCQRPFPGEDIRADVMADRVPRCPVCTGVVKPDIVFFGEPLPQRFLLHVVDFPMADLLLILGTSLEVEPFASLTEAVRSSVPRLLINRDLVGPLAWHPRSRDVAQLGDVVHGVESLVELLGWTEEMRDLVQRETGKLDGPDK
# Homo sapiens [16] = species: Homo sapiens; test: Selectivity ratio of IC50 for recombinant human N-terminal GST-tagged SIRT3 (101 to 399 residues) expressed in Escherichia coli to IC50 for recombinant human C-terminal His-tagged SIRT2 (50 to 389 end residues) expressed in Escherichia coli
# [17] = biological target: T3, NAD-dependent protein deacetylase sirtuin-2 (Homo sapiens); test: Inhibition of SIRT2 in human MCF7 cells assessed as increase in alpha-tubulin K40 acetylation level after 24 hrs in presence of TSA by Western blot analysis; assay type: cell-based; in short: as §2
# NAD-dependent protein deacylase sirtuin-6, sequence (Q8N6T7 whole entry, the tested form may be a part): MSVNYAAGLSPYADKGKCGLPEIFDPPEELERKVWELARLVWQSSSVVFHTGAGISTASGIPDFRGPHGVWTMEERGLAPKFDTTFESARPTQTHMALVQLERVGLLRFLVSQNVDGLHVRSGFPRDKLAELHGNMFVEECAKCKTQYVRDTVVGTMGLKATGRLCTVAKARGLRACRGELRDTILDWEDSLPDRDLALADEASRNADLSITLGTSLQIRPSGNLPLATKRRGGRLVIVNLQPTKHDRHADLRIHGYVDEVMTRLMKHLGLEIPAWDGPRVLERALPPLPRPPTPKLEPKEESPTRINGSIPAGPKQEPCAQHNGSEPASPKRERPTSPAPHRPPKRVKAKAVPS
# NAD-dependent protein deacylase sirtuin-5, mitochondrial, sequence (Q9NXA8 whole entry): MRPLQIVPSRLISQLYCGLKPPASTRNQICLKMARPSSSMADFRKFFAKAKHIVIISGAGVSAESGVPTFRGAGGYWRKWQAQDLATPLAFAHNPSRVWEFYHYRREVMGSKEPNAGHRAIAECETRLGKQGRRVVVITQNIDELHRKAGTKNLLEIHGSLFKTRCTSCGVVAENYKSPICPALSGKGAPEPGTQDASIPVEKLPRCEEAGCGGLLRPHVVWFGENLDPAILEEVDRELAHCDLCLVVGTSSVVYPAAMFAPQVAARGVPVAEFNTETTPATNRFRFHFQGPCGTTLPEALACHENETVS
Structure (SMILES),IC50 [3] [µM],inhibition [5] [%],further results
Cc1cc(C)nc(SCC(=O)Nc2ncc(Cc3cccc4ccccc34)s2)n1,,,IC50 [1]: > 200 µM; IC50 [2]: > 100 µM
COc1ccc(CNC2CCc3c(sc4ncn(Cc5c(OC)ccc6ccccc56)c(=O)c34)C2)cc1 (stereo not drawn),0.65,96,IC50 [4]: 119 µM
O=c1c2c3c(sc2ncn1Cc1ccccc1)CC(NCC1CCCO1)CC3 (stereo not drawn),,22,inhibition [6]: inactive
N#C/C(=C\c1ccc(-c2cc(Cl)ccc2Cl)o1)C(=O)Nc1cccc2ncccc12,,,inhibition [7]: Active; IC50 [8]: > 50 µM
COc1ccc2ccccc2c1Cn1cnc2sc3c(c2c1=O)CCC(NCc1cccnc1)C3 (stereo not drawn),,,IC50 [9]: > 100 µM; inhibition [10]: Active; IC50 [11]: 0.17 µM; Ki [12]: 0.62 µM; Ratio IC50 (Homo sapiens [13]): > 100; IC50 [4]: > 100 µM; inhibition [14]: inactive; IC50 [15]: > 100 µM; Ratio IC50 (Homo sapiens [16]): > 100
COc1ccc(Cn2cnc3sc4c(c3c2=O)CCC(NCc2c(C)noc2C)C4)c2ccccc12 (stereo not drawn),0.58,96,inhibition [7]: Active; Ratio IC50 (Homo sapiens [13]): 222; IC50 [4]: 129 µM; IC50 [15]: 18 µM; inhibition [17]: Dose-dependent effect; Ratio IC50 (Homo sapiens [16]): 31
COc1ccc2ccccc2c1Cn1cnc2sc3c(c2c1=O)CCC(NC1CCCC1)C3 (stereo not drawn),1.18,99,
O=c1c2c3c(sc2ncn1Cc1cccc(-c2ccccc2)c1)CC(NCCC1CCCCC1)CC3 (stereo not drawn),3.74,90,
COc1ccc(Cn2cnc3sc4c(c3c2=O)CCC(NC2CCCC2)C4)c2ccccc12 (stereo not drawn),0.73,94,IC50 [4]: 13.8 µM
O=c1c2c3c(sc2ncn1Cc1ccc2ccccc2c1)CC(NCc1cncnc1)CC3 (stereo not drawn),5.3,88,
COc1ccc2ccccc2c1Cn1cnc2sc(CCNC3CCOCC3)c(C)c2c1=O,8.15,68,
O=c1c2c3c(sc2ncn1Cc1cccc2cccnc12)CC(NCc1cccs1)CC3 (stereo not drawn),2.56,88,
O=c1c2c3c(sc2ncn1Cc1cccc2cccnc12)CC(NCc1cccc(F)c1)CC3 (stereo not drawn),1.72,94,
COc1ccc2ccccc2c1Cn1cnc2sc(CCNCc3ccncc3)c(C)c2c1=O,2.93,94,
O=c1c2c3c(sc2ncn1Cc1cccc2ccccc12)CC(NCc1ccco1)CC3 (stereo not drawn),7.61,70,
N#Cc1ccc(CNC2CCc3c(sc4ncn(Cc5cccc6cccnc56)c(=O)c34)C2)cc1 (stereo not drawn),0.39,97,Ratio IC50 (Homo sapiens [13]): 108; IC50 [4]: 42.1 µM; IC50 [15]: > 100 µM; Ratio IC50 (Homo sapiens [16]): > 256
COc1ccccc1CNC1CCc2c(sc3ncn(Cc4ccc5ccccc5c4)c(=O)c23)C1 (stereo not drawn),4.22,75,
COc1ccccc1CNC1CCc2c(sc3ncn(Cc4c(OC)ccc5ccccc45)c(=O)c23)C1 (stereo not drawn),2.24,89,
O=c1c2c3c(sc2ncn1Cc1cccc2ccccc12)CC(NCc1ccccn1)CC3 (stereo not drawn),7.68,81,
COc1ccc2ccccc2c1Cn1cnc2sc3c(c2c1=O)CCC(NCC1CCCCC1)C3 (stereo not drawn),1.65,97,
COc1ccc2ccccc2c1Cn1cnc2sc(CCNCc3cccnc3)c(C)c2c1=O,2.15,93,
COc1ccc2ccccc2c1Cn1cnc2sc3c(c2c1=O)CCC(NCc1ccncc1)C3 (stereo not drawn),1.2,95,
